High-throughput results deposited in PubChem by several laboratories.
STAT1 blocker = STAT1 signaling inhibition; NIH 3T3 STAT1-luciferase reporter, IFN-gamma, luminescence; inhibition, % at 5.5 µM; actives 0.35% (n = 200,000);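 active = inhibition above a set limit, the mean inhibition across all tested compounds plus 3 SD, cut at about 34% in these data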;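 also: 0% = IFN-gamma with DMSO and 100% = IFN-gamma with 300 µM nifuroxazide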
STAT3 activator = increases IL-6 driven STAT3 reporter signal. U3A cells, IL-6 STAT3-luciferase reporter, luminescence; 100% = signal with IL-6 EC80 alone. activation (% of control), % at 5.6 µM. actives 0.91% (n = 190,000). AID 871;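 active = activation above the screen-wide mean of compound activation plus 3 SD, cut at about 130% in these data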;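 also: 0% = background luminescence of wells with medium and substrate only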
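Test system: STAT3-luciferase reporter U3A cells; Detection: reporter luminescence signal; Times: 1 h compound pre-exposure, 6 h IL-6 stimulation, 37 °C; Benchmarks: IL-6-only high control; Also added: IL-6 stimulus at 33 ng/mL final.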
NF-kB neuron act = compounds increasing NF-kB expression in human neuronal cells | actives 1.6% (n = 190,000) | fold change at 12.5 µM | NF-kB reporter expression; active compounds read high; in the data active = fold change above about 3.3
APP 5'UTR act = APP 5'UTR luciferase reporter activation; SH-SY5Y APP 5'UTR luciferase reporter, luminescence; zero percent = DMSO vehicle wells; activation, % at 2 µM; actives 1% (n = 190,000); AID 1276;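 active = activation above a set limit, based on mean plus 3 SD of controls, cut at about 140% in these data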
STAT3 blocker = inhibitors of IL-6 induced STAT3 signaling. U3A cells, IL-6 STAT3-luciferase reporter, luminescence; host cell line lacks STAT1. inhibition, % at 5.5 µM. actives 0.89% (n = 190,000);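 active = inhibition above the mean inhibition across all screened compounds plus 3 SD, cut at about 44% in these data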;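 also: 0% = DMSO only wells and 100% = 100 µM nifuroxazide control wells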
STAT1 activator = increases IFN-gamma driven STAT1 reporter signal. NIH 3T3 STAT1-luciferase reporter, luminescence; 100% = IFN-gamma alone, no compound. activation (% of control), % at 5.5 µM. actives 2.6% (n = 200,000);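 active = activation above the screen-wide mean activation plus 3 SD, cut at about 130% in these data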;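 also: raw ratio to IFN-gamma control signal so 100% means no change and 0% no light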
STAT1 activ conf = STAT1 activation, confirmation assay; NIH 3T3 STAT1-luciferase reporter, IFN-gamma potentiation, luminescence; 100% = IFN-gamma EC80 alone, no compound; actives 97% (n = 1,200); activation (% of control), % at 5.7 µM; shares compounds with STAT1 activator;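 active = activation above a set limit carried over from the earlier primary STAT1 screen, cut at about 140% in these data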;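 also: simple ratio to median IFN-gamma plus DMSO wells so 0% means no light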
NFkB act STAT1ct = NF-kappaB activation in STAT1 activator counter-screen. activation (% of control), % at 5.7 µM. shares compounds with STAT1 activator. actives 43% (n = 1,200). HEK293T NF-kB luciferase reporter, TNF-alpha stimulated, luminescence; 100% = TNF-alpha with vehicle only. AID 1306;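 active = activation above the mean of solvent-only control wells plus 3 SD, set per campaign, cut at about 130% in these data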;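 also: TNF-alpha given at a submaximal dose yielding about 80% of full reporter signal; values are well signal over median control so 100% means no change and 0% no light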
STAT3 act STAT1c = counter-screen for STAT1 activators: human STAT3 activation; shares compounds with STAT1 activator; U3A cells STAT3-luciferase reporter, IL-6, luminescence; cells lack STAT1; 100 = IL-6 alone, no compound effect; activation (% of control), % at 5.7 µM; actives 46% (n = 1,200);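 active = activation above the solvent-only control well mean plus 3 SD, set per plate batch, cut at about 110% in these data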;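 also: 0% = no luminescence and 100% = median IL-6 plus DMSO wells; higher means more STAT3 reporter activation so hits are non-selective activators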
Active calls of the source: *; nt = not tested or not shown. Compounds with a hit are over-represented: about 5.1% of the library has one in this group of screens.

SMILES	STAT1 blocker	STAT3 activator	NF-kB neuron act	APP 5'UTR act	STAT3 blocker	STAT1 activator	STAT1 activ conf	NFkB act STAT1ct	STAT3 act STAT1c
Cc1ccc(N=Nc2c(N)nn(-c3ccccc3)c2N)cc1	-62	105	6*	24	-3	155*	180*	138*	102
Cn1/c(=N/N=C/c2ccccn2)sc2ccccc21	-56	119	5.3*	114	-15	152*	219*	142*	130*
N/C(=N\OC(=O)COc1ccc(Cl)cc1Br)c1ccncc1	-63	99	5.8*	120	7	157*	198*	142*	122*
CC1(CC(=O)N/N=C/c2cc(Br)c(O)cc2O)OCCO1	3	104	0.81	-2	0	98	nt	nt	nt
COc1ccccc1/C=N\N=C(\N)c1ccccn1	-70	94	2.7	57	11	162*	190*	124	108
CCCC(=O)OCC(=O)Nc1ccc(N=Nc2ccccc2)cc1	-62	94	4.7*	98	9	155*	189*	137*	117*
O=C(Nc1ccc2c(c1)CCC2)c1ccc(F)cc1	-81	71	8.5*	197*	32	174*	233*	114	87
Cc1cccn2cc(COc3ccc(-c4ccccc4)cc3)nc12	-70	93	1.7	44	16	162*	165*	106	115*
O=C(Nc1nc(-c2ccc(-c3ccccc3)cc2)cs1)c1cc([N+](=O)[O-])ccc1N1CCOCC1	-10	103	1.1	15	2	107	nt	nt	nt
OCCNc1c2ccccc2nc2ccccc12	-65	130	0.92	6	-26	158*	159*	133	117*
CCn1cnc2cc(NCc3cccs3)ccc21	-30	105	1.7	37	-2	124	nt	nt	nt
N#C/C(=N/Nc1ccc([N+](=O)[O-])cc1)C(=N)N1CCCCC1	-81	97	8.1*	174*	5	174*	249*	143*	122*
O=C1CC(N2CCN(c3ccccn3)CC2)C(=O)N1CC(c1ccccc1)c1ccccc1 (stereo not drawn)	-1	104	0.56	15	-2	107	nt	nt	nt
O=C(NCCOc1ccc(Cl)cc1)c1ccc2ccccc2n1	-5	93	1.2	17	12	104	nt	nt	nt
CC(=O)c1cnc2cc(-c3ccccc3)nn2c1C	-77	86	2.9	16	19	170*	195*	131	109
O=C(Nc1ccn(Cc2ccc(Cl)cc2)n1)c1ccccc1	-60	110	2.5	47	-7	151*	152*	122	112*
CCOC(=O)c1sc(NC(=O)c2cc(-c3ccc(C)cc3)nc3ccccc23)c(C#N)c1C	-7	106	0.5	7	-1	106	nt	nt	nt
CNc1nc(N2CCc3ccccc32)ncc1F	-75	107	5.1*	120	-7	167*	194*	139*	114*
Fc1cccc2sc(Nc3nc4cc5c(cc4s3)OCCO5)nc12	-78	93	1.7	162*	8	170*	249*	108	132*
Cc1ccc(NC(=O)Nc2ccc3c(c2)nc(C)n3C)cc1C	-79	100	4.8*	121	12	171*	194*	137*	103
Cc1ccc(N/C=C2/Sc3ccccc3NC2=O)cc1	-77	94	1.7	123	12	168*	192*	135*	90
O=C(CCCOc1ccccc1)Nc1nccs1	1	89	1.1	1	16	99	nt	nt	nt
Cc1cc(C)cc(NC(=S)N(Cc2ccc(Br)cc2)Cc2ccc(C(=O)O)cc2)c1	-10	101	0.88	-1	10	108	nt	nt	nt
CNC(=O)c1ccc(-c2nc(-c3ccccc3)cs2)cc1	-79	93	2.4	71	13	169*	174*	132	92
CN(C)c1ccc(/C=N/N=C/c2ccccc2O)cc1	-63	80	3.6*	165*	25	156*	208*	87	75
SMILES	STAT1 blocker	STAT3 activator	NF-kB neuron act	APP 5'UTR act	STAT3 blocker	STAT1 activator	STAT1 activ conf	NFkB act STAT1ct	STAT3 act STAT1c
Cc1ccc2nc(-c3ccc(NC(=O)CN4C(=O)NC(C)(c5ccc(OC(F)F)cc5)C4=O)cc3)sc2c1 (stereo not drawn)	-60	100	1.5	150*	-2	155*	186*	129	113*
COc1cccc2cc(-c3cn4ccc(C)cc4n3)c(=O)oc12	-76	86	nt	87	20	169*	218*	134*	105
Cc1ccc(NC(=O)CSC2=C(C#N)C(c3ccco3)C3=C(CCCC3=O)N2)cc1 (stereo not drawn)	-2	106	1.6	4	-1	101	nt	nt	nt
C=CCn1cc(/C=N/N2C(=O)C3C4C=CC(C4)C3C2=O)c2ccccc21 (stereo not drawn)	-3	119	1.2	11	-12	100	nt	nt	nt
Cc1cc(/C=N/NC(=O)c2nn(C)cc2Cl)c(C)n1-c1cccc(Br)c1	-65	109	1.5	4	-6	159*	113	108	91
COc1ccc(CN2c3cc(S(=O)(=O)N4CCOCC4)ccc3N3CCCC32)cc1 (stereo not drawn)	-5	97	1.1	-7	10	105	nt	nt	nt
CCc1nnc(NC(=O)C2COc3ccccc3O2)s1 (stereo not drawn)	-15	104	2.2	50	-4	114	nt	nt	nt
CCOc1cc(C(=O)Nc2ccccc2F)cc(Br)c1OCC	12	80	0.93	10	24	89	nt	nt	nt
Cc1ccc(-c2ccc(CCC(=O)O)n2C(C)C)cc1	-57	97	0.84	6	8	151*	106	113	101
N#C/C(=C\c1ccco1)c1nc2ccccc2s1	-83	120	1.1	138*	-24	173*	218*	131	142*
CC12COC3(C(=O)Nc4ccccc4)CC1CCC32C (stereo not drawn)	-6	104	0.98	-1	-2	104	nt	nt	nt
Cc1ccc(C)c(NC(=O)c2nc(Cl)ccc2Cl)c1	-2	127	1.2	16	-26	102	nt	nt	nt
Oc1oc(-c2ccccc2)nc1/C=N/c1nccs1	-15	84	1.8	15	21	114	nt	nt	nt
CC(C)(C)c1ccc(S(=O)(=O)NCC(=O)Nc2ccc(-c3nc4ccccc4s3)cc2)cc1	-13	111	1.7	18	-4	112	nt	nt	nt
